Assay results published in PMC2842482 (ACS chemical biology, 2010).
Where “and” joins values, the source holds several entries; their conditions need not be identical. Equal entries are not always repeated. Where two headings read alike, the source gives them in different places.

What was measured:
[1] = aqueous solution; cited from earlier work
Mn-hArgI = molecular target: T1, Mn-hArgI (Homo sapiens, UniProt P05089); assay: Inhibition of Mn-hArgI by L-Orn and L-Leu; type: biochemical
T1 sequence (P05089 1-322): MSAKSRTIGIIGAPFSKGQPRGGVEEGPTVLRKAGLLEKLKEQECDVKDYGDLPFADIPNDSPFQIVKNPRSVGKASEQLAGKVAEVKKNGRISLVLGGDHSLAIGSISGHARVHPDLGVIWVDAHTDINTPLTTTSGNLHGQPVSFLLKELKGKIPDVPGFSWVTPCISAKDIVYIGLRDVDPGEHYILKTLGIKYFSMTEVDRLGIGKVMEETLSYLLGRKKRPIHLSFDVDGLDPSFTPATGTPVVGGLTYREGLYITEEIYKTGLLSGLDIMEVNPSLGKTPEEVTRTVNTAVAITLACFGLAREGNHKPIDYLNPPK

Co-hArgI = molecular target: T2, Co-hArgI (Homo sapiens, UniProt P05089); assay: Inhibition of Co-hArgI by L-Orn and L-Leu; type: biochemical
T2 sequence (P05089 1-322): T1 sequence (P05089 1-322)

hArgII = details: cited from earlier work
rat Arginase I = rat Arginase I at pH 9.0; cited from earlier work
[2] = Steady-state kinetics of L-Arg hydrolysis by purified hArgI; type: biochemical; details: for kcat: hydrolysis of L-Arg, 100 mM Hepes buffer; for Fold change KM L-Arg: pH 7.4 vs pH 8.5; for Km: read-out: KM L-Arg
Summary of the method: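 His6-TEV-tagged human ArgI expressed in E. coli BL21 and IMAC-purified. Loaded with 10 mM CoCl2 or MnSO4 (15 min, 50–55 °C), then exchanged into 100 mM HEPES/10% glycerol, pH 7.4. Concentration taken from A280 in 6 M guanidinium. Enzyme-started reactions quenched with 12 N HCl after 30 s. Urea derivatised with DAMO/thiosemicarbazide/Fe3+ (COLDER) by 15 min boiling, read at A530 with L-Arg blanks. At least triplicate; Michaelis–Menten fit.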

[3] = pH rate dependence of manganese and cobalt arginase; type: biochemical; details: for apparent pKa of kcat vs pH (one-pKa model) / apparent pKa of 1/KM vs pH, lower pKa / apparent pKa of 1/KM vs pH, upper pKa: 37 °C; for apparent pKa of kcat vs pH (one-pKa model): Co-hArgI value tentative; for apparent pKa of 1/KM vs pH, lower pKa / apparent pKa of 1/KM vs pH, upper pKa: bell shaped curve; for ascending limb pKa of kcat/KM vs pH (fit) / descending limb pKa of kcat/KM vs pH (fit): two pKa Henderson-Hasselbach model
Summary of the method: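 Mn- or Co-substituted enzyme assayed at 37 °C, at least in triplicate, in 100 mM buffers: acetate (pH 5–5.5), MES (6–6.5), HEPES (7–7.8), Tris (8–9), Capso (9–10.5). L-Arg ranged 30 µM–80 mM depending on pH. Michaelis–Menten fits gave kcat and KM. kcat/KM versus pH fitted to a Henderson–Hasselbalch form for ascending and descending pKa, with Segel correction. Log kcat and 1/KM plotted versus pH.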

[4] = Serum stability in pooled human serum; type: in vitro ADME; details: 1 μM enzyme, 37 °C
Summary of the method: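 Purified His-tagged hArgI (E. coli BL21, IMAC, metal-loaded with 10 mM CoCl2 or MnSO4, 15 min at 50–55 °C) added at 1 µM to pooled human serum at 37 °C. Aliquots taken at time points and tested in triplicate for hydrolysis of 1 mM L-Arg. Rate versus time fitted to a single exponential or a biphasic decay model to give t1/2.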

melanoma cell line A375 = details: for IC50: A375 melanoma cells, MTT
[5] = Thermal denaturation by circular dichroism; type: physicochemical; details: 100 mM phosphate buffer, pH 7.4, θ222
Summary of the method: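 Co-substituted enzyme at 6 µM in 100 mM phosphate, pH 7.4. Molar ellipticity at 222 nm monitored from 25 to 90 °C. Fraction denatured calculated as the ratio to the ellipticity of fully unfolded protein. Data fitted to a modified logistic equation for the transition midpoint.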

[6] = Kinetics of deactivation in HEPES buffer with added Co^2+; type: physicochemical; details: 100 mM HEPES, pH 7.4, 37 °C, in the presence of 500 μM Co^2+
[7] = tested on: hepatocellular carcinoma cell line, Hep3b; assay: In vitro cytotoxicity; type: cell-based, human
[8] = rat enzyme; cited from earlier work
[9] = cited from earlier work

Molecule: NC(N)=NCCN1CCNCCNCCNCC1.[Zn+2]
- apparent pKa of guanidinium deprotonation [1]: 5.9

Molecule: CC(C)C[C@H](N)C(=O)O [L-Leu, L-Leucine]
- Ki (Mn-hArgI; Ki L-Leu, pH 7.4): 390 ± 40 µM
- Ki (Mn-hArgI; Ki L-Leu, pH 8.5): 640 ± 40 µM
- Fold change Ki L-Leu (Mn-hArgI; pH 7.4 vs pH 8.5): (1.6) fold
- Ki (Co-hArgI; Ki L-Leu, pH 7.4): 480 ± 50 µM
- Ki (Co-hArgI; Ki L-Leu, pH 8.5): 1300 µM
- Fold change Ki L-Leu (Co-hArgI; pH 7.4 vs pH 8.5): (2.7) fold
- Ki (hArgII): 1000 ± 100 µM

Molecule: NCCCC[C@H](N)C(=O)O [L-Lys]
- Ki (rat Arginase I): 900 µM

Molecule: NCCC[C@H](N)C(=O)O [L-Orn, L-Ornithine]
- Ki (Mn-hArgI; read-out: Ki L-Orn, pH 7.4): 2400 µM
- Ki (Mn-hArgI; read-out: Ki L-Orn, pH 8.5): 530 ± 60 µM
- Ki (Co-hArgI; read-out: Ki L-Orn, pH 7.4): 76 ± 16 µM
- Ki (Co-hArgI; read-out: Ki L-Orn, pH 8.5): 50 ± 7 µM
- Ki (Co-hArgI; read-out: Ki L-Orn, pH 8.5, 37 °C): 64 ± 9 µM

B1: Mn-hArgI: recombinant human Arginase I with the native di-nuclear Mn^2+ cofactor (protein, UniProt P05089 1-322, looked up)
Arginase-1: T1 sequence (P05089 1-322)
modifications: Mn2+ cofactor
- kcat ([2]; pH 7.4, 37 °C): 300 ± 12 s⁻¹ and 300 s⁻¹
- Fold change KM L-Arg [2]: (1. 4) fold
- Km ([2]; pH 7.4, 37 °C, listed as Mn-ArgI): 2330 µM
- Km ([2]; pH 8.5): 1600 µM
- apparent pKa of kcat vs pH (one-pKa model) [3]: 8.1 ± 0.05
- apparent pKa of 1/KM vs pH, lower pKa [3]: 7.1 ± 0.1 and 7.1
- apparent pKa of 1/KM vs pH, upper pKa [3]: 10.7 ± 0.3 and 10.7
- fold increase of rate (kcat) with pH ([3]; over the pH range studied (log slope = 0.5)): more than 30 fold
- log kcat slope ([3]; pH 6 to pH 8.5): 0.5
- ascending limb pKa of kcat/KM vs pH (fit) [3]: 8.4 ± 0.1
- descending limb pKa of kcat/KM vs pH (fit) [3]: 11.0 ± 0.1
- t½ of activity (single exponential loss) [4]: 4.8 ± 0.8 h
- IC50 (melanoma cell line A375): 0.0041 ± 0.0001 µM

B2: Co-hArgI: Co^2+ substituted human Arginase I, recombinant, His6-tagged, expressed in E. coli (protein, UniProt P05089 1-322, looked up)
Arginase-1: T1 sequence (P05089 1-322)
modifications: Co2+ substituted; His6 tag
- kcat ([2]; pH 7.4, 37 °C): 240 ± 14 s⁻¹ and 240 s⁻¹
- Fold change KM L-Arg [2]: (1.4) fold
- Km ([2]; pH 7.4, 37 °C): 190 ± 40 µM
- Km ([2]; pH 8.5): 140 ± 10 µM
- apparent pKa of kcat vs pH (one-pKa model) [3]: 5.2 ± 0.1
- apparent pKa of 1/KM vs pH, lower pKa [3]: 7.2 ± 0.1
- apparent pKa of 1/KM vs pH, upper pKa [3]: 9.7 ± 0.1 and 9.7
- log kcat slope ([3]; pH 5 - 6): 0.43
- log kcat slope ([3]; pH 6 – 10.5): ~ 0.03 and 0.03
- ascending limb pKa of kcat/KM vs pH (fit) [3]: 7.4 ± 0.1
- descending limb pKa of kcat/KM vs pH (fit) [3]: 10.0 ± 0.1
- TM (mid-point temperature for unfolding) [5]: 74 °C
- t½ of activity (monophasic sigmoidal loss) [6]: 45 ± 2 h
- fold lower IC50 than Mn-hArgI ([7]; Hep3b): 15 fold
- fold lower IC50 value ([7]; human hepatocellular carcinoma and melanoma cell lines): 12-15 fold
- fold increase in cytotoxicity vs Mn-hArgI (melanoma cell line A375): ~ 13 fold
- IC50 (melanoma cell line A375): 0.00032 ± 6e-05 µM

B3: rat Mn-ArgI: rat Arginase I with Mn^2+, literature comparator (protein, UniProt P07824 1-323, looked up)
Arginase-1: MSSKPKPIEIIGAPFSKGQPRGGVEKGPAALRKAGLVEKLKETEYNVRDHGDLAFVDVPNDSPFQIVKNPRSVGKANEQLAAVVAETQKNGTISVVLGGDHSMAIGSISGHARVHPDLCVIWVDAHTDINTPLTTSSGNLHGQPVAFLLKELKGKFPDVPGFSWVTPCISAKDIVYIGLRDVDPGEHYIIKTLGIKYFSMTEVDKLGIGKVMEETFSYLLGRKKRPIHLSFDVDGLDPVFTPATGTPVVGGLSYREGLYITEEIYKTGLLSGLDIMEVNPTLGKTPEEVTRTVNTAVALTLSCFGTKREGNHKPETDYLKPPK
modifications: Mn2+ cofactor
- TM [8]: 75 °C

B4: bovine carboxypeptidase A: bovine carboxypeptidase A with Mn^2+ or Co^2+ as cofactor (protein, UniProt P00730 111-419, looked up)
Carboxypeptidase A1: ARSTNTFNYATYHTLDEIYDFMDLLVAEHPQLVSKLQIGRSYEGRPIYVLKFSTGGSNRPAIWIDLGIHSREWITQATGVWFAKKFTEDYGQDPSFTAILDSMDIFLEIVTNPDGFAFTHSQNRLWRKTRSVTSSSLCVGVDANRNWDAGFGKAGASSSPCSETYHGKYANSEVEVKSIVDFVKDHGNFKAFLSIHSYSQLLLYPYGYTTQSIPDKTELNQVAKSAVEALKSLYGTSYKYGSIITTIYQASGGSIDWSYNQGIKYSFTFELRDTGRYGFLLPASQIIPTAQETWLGVLTIMEHTLNNLY
modifications: Mn2+ or Co2+ cofactor
- acidic limb kinetic pKa ([9]; Co^2+ substitution): 5.3
- acidic limb kinetic pKa ([9]; Mn^2+ as a cofactor): 6.4

B5: metallo-β-lactamase from B. cereus: metallo-β-lactamase from B. cereus with Mn^2+ or Co^2+ cofactor (protein, UniProt P04190 31-257, looked up)
Metallo-beta-lactamase type 2: SQKVEKTVIKNETGTISISQLNKNVWVHTELGSFNGEAVPSNGLVLNTSKGLVLVDSSWDDKLTKELIEMVEKKFQKRVTDVIITHAHADRIGGIKTLKERGIKAHSTALTAELAKKNGYEEPLGDLQTVTNLKFGNMKVETFYPGKGHTEDNIVVWLPQYNILVGGCLVKSTSAKDLGNVADAYVNEWSTSIENVLKRYRNINAVVPGHGEVGDKGLLLHTLDLLK
modifications: Mn2+ or Co2+ cofactor
- pKa ([9]; Co^2+ as the cofactor): 6.9
- pKa ([9]; with Mn^2+): 8.4
